Laboratory results reported in ChEMBL document CHEMBL1145969, “New semisynthetic quassinoids with in vivo antimalarial activity” (J Med Chem, 2003).

Tests used:
Mus musculus [1] = experiment: Antimalarial potency was evaluated by the increase of life span of mice (Mus musculus) at 1 mg/kg; assay type: functional
Method in brief: (§1)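 Mice infected with P. berghei were treated daily in a 4-day suppressive test, with the dose as given in each line. Increase of life span = (T/C − 1) × 100%, where T and C are the mean survival days of the treated and control groups.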

Mus musculus [2] = experiment: In Vivo antimalarial activity of compound was tested in Plasmodium berghei infected mice (Mus musculus); assay type: functional
Method in brief: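 Four-day suppressive test in P. berghei-infected mice, dosed daily at up to 3.0 mg/kg per day. Parasitemia is the number of infected erythrocytes over total erythrocytes. Survival is scored as increase of life span: ILS = (T/C − 1) × 100%, using mean survival days of the treated (T) and control (C) groups.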

FM3A = experiment: Cytotoxicity of compound was tested against mouse mammary tumor FM3A cells; assay type: functional, cell-based
[3] = Selectivity index defined as mean of EC50 value for FM3A cells/mean of EC50 value for Plasmodium falciparum was determined; assay type: functional
Method in brief: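 Index is the mean EC50 in FM3A mouse mammary tumor cells (the host-cell model) divided by the mean EC50 against chloroquine-sensitive P. falciparum FCR-3.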

Plasmodium falciparum = experiment: In vitro antimalarial activity against Plasmodium falciparum; assay type: functional, organism-based
Method in brief: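 Chloroquine-sensitive P. falciparum, FCR-3 strain, grown in vitro; potency is reported as EC50.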

Mus musculus [4] = experiment: Antimalarial potency was evaluated by the increase of life span of mice (Mus musculus) at 3 mg/kg; assay type: functional; method in brief: as §1

| EC50 (Plasmodium falciparum) | SMILES | ILS at 1 mg/kg (Mus musculus [1]) | ED50 (Mus musculus [2]) | ED90 (Mus musculus [2]) | EC50 (FM3A) | Selectivity index [3] | ILS at 3 mg/kg (Mus musculus [4]) |
| --- | --- | --- | --- | --- | --- | --- | --- |
| – | COC(=O)[C@@]12OC[C@]34[C@H]([C@@H](O)[C@@H]1O)[C@@]1(C)CC(=O)C(OC(C)=O)=C(C)[C@@H]1C[C@H]3OC(=O)[C@H](OC(C)=O)[C@@H]24 | 49% | 0.46 mg/kg | 0.98 mg/kg | 16 µM | 410 | – |
| 0.053 µM | COC(=O)O[C@H]1C(=O)O[C@@H]2C[C@H]3C(C)=C(O)C(=O)C[C@]3(C)[C@H]3[C@@H](O)[C@H](O)[C@@]4(C(=O)OC)OC[C@]32[C@@H]14 | – | – | – | 8.7 µM | 164 | – |
| 0.1 µM | CCCOC(=O)OC1=C(C)[C@@H]2C[C@H]3OC(=O)[C@H](OC(=O)OCCC)[C@H]4[C@]5(C(=O)OC)OC[C@]34[C@H]([C@@H](O)[C@@H]5O)[C@@]2(C)CC1=O | – | – | – | 6.6 µM | 66 | – |
| 0.88 µM | COC(=O)[C@@]12OC[C@]34[C@H]([C@@H](O)[C@@H]1O)[C@@]1(C)CC(=O)C(OC(C)=O)=C(C)[C@@H]1C[C@H]3OC(=O)[C@H](O)[C@@H]24 | – | – | – | > 32 µM | >36 | – |
| 0.014 µM | CCCCOC(=O)OC1=C(C)[C@@H]2C[C@H]3OC(=O)[C@H](OC(=O)OCCCC)[C@H]4[C@]5(C(=O)OC)OC[C@]34[C@H]([C@@H](O)[C@@H]5O)[C@@]2(C)CC1=O | – | – | – | 0.7 µM | 50 | – |
| – | COC(=O)[C@@]12OC[C@]34[C@H]([C@@H](O)[C@@H]1O)[C@@]1(C)CC(=O)C(O)=C(C)[C@@H]1C[C@H]3OC(=O)[C@H](OC(C)=O)[C@@H]24 [BRUCEINE B] | – | – | – | 8 µM | 333 | – |
| – | COC(=O)[C@@]12OC[C@]34[C@H]([C@@H](O)[C@@H]1O)[C@@]1(C)CC(=O)C(O)=C(C)[C@@H]1C[C@H]3OC(=O)[C@H](O)[C@@H]24 [BRUCEOLIDE] | – | 1.1 mg/kg | – | – | – | – |
| – | CCN(CC)CCCC(C)Nc1ccnc2cc(Cl)ccc12 (stereo not drawn) [CHLOROQUINE] | – | 2 mg/kg | 3.3 mg/kg | 32 µM | 1780 | 15% |

| SMILES | EC50 (Plasmodium falciparum) | ILS at 1 mg/kg (Mus musculus [1]) | ED50 (Mus musculus [2]) | ED90 (Mus musculus [2]) | EC50 (FM3A) | Selectivity index [3] | ILS at 3 mg/kg (Mus musculus [4]) |
| --- | --- | --- | --- | --- | --- | --- | --- |
| COC(=O)[C@@]12OC[C@]34[C@H]([C@@H](O)[C@@H]1O)[C@@]1(C)CC(=O)C(OC(=O)OC(C)C)=C(C)[C@@H]1C[C@H]3OC(=O)[C@H](OC(=O)OC(C)C)[C@@H]24 | 0.08 µM | – | 1.4 mg/kg | > 3 mg/kg | 11 µM | 138 | 86% |
| COC(=O)OC1=C(C)[C@@H]2C[C@H]3OC(=O)[C@H](OC(=O)OC)[C@H]4[C@]5(C(=O)OC)OC[C@]34[C@H]([C@@H](O)[C@@H]5O)[C@@]2(C)CC1=O | 0.09 µM | – | 1.3 mg/kg | 3 mg/kg | > 63 µM | >700 | 196% |
| CCOC(=O)OC1=C(C)[C@@H]2C[C@H]3OC(=O)[C@H](OC(=O)OCC)[C@H]4[C@]5(C(=O)OC)OC[C@]34[C@H]([C@@H](O)[C@@H]5O)[C@@]2(C)CC1=O | 0.064 µM | – | 0.49 mg/kg | 1.9 mg/kg | 36 µM | 563 | 182% |
